Experimental data taken from ChEMBL document CHEMBL1138555, “N-acylated and N,N'-diacylated imidazolidine-2-thione derivatives and N,N'-diacylated tetrahydropyrimidine-2(1H)-thione analogues: synthesis and antiproliferative activity” (Eur J Med Chem, 2009).
pIC50: −log10 of the molar value.

Legend:
[1] = test system: NCI-H460; experiment: Growth inhibition of human NCI-H460 cells after 48 hrs by sulforhodamine B assay; assay type: functional; settings: NCI-H460, 48 h
Method in brief: (§1)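 NCI screen panel. Five 10-fold concentrations from 10^-4 to 10^-8 M. Exposure for the last 48 h of a 72 h incubation. Growth estimated by sulforhodamine B protein assay. GI50 is the concentration giving 50% growth inhibition. Where that level was not reached or was exceeded, the value is given as above or below the highest or lowest concentration tested.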

[2] = test system: LOX IMVI; experiment: Growth inhibition of human LOXIMVI cells after 48 hrs by sulforhodamine B assay; assay type: functional; method in brief: as §1
[3] = test system: NCI-H322M; experiment: Growth inhibition of human NCI-H322M cells after 48 hrs by sulforhodamine B assay; assay type: functional; method in brief: as §1
[4] = test system: CAKI-1; experiment: Growth inhibition of human Caki1 cells after 48 hrs by sulforhodamine B assay; assay type: functional; settings: CAKI-1, 48 h; method in brief: as §1
[5] = test system: BT-549; experiment: Growth inhibition of human BT549 cells after 48 hrs by sulforhodamine B assay; assay type: functional; settings: BT-549, 48 h; method in brief: as §1
[6] = test system: HT-29; experiment: Growth inhibition of human HT-29 cells after 48 hrs by sulforhodamine B assay; assay type: functional; settings: HT-29, 48 h; method in brief: as §1
[7] = test system: MOLT-4; experiment: Growth inhibition of human MOLT4 cells after 48 hrs by sulforhodamine B assay; assay type: functional; settings: MOLT-4, 48 h; method in brief: as §1
[8] = Growth inhibition of human […] cells after 48 hrs by sulforhodamine B assay; assay type: functional; method in brief: as §1
[9] = test system: IGROV-1; experiment: Growth inhibition of human IGROV1 cells after 48 hrs by sulforhodamine B assay; assay type: functional; settings: IGROV-1, 48 h; method in brief: as §1
[10] = test system: SNB-19; experiment: Growth inhibition of human SNB19 cells after 48 hrs by sulforhodamine B assay; assay type: functional; settings: SNB-19, 48 h
Method in brief: (§2)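 NCI in vitro panel screen. Compounds tested at five 10-fold dilutions, 10^-4 to 10^-8 M. Cells in 96-well plates were exposed for the last 48 h of a 72 h incubation. Viability/growth was read by sulforhodamine B protein assay. GI50 is the concentration giving 50% growth inhibition. Values beyond the tested range are reported as greater or less than the maximum or minimum concentration.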

[11] = test system: SF-295; experiment: Growth inhibition of human SF295 cells after 48 hrs by sulforhodamine B assay; assay type: functional; settings: SF-295, 48 h; method in brief: as §1
[12] = test system: SF-268; experiment: Growth inhibition of human SF268 cells after 48 hrs by sulforhodamine B assay; assay type: functional; settings: SF-268, 48 h; method in brief: as §1
[13] = test system: KM12; experiment: Growth inhibition of human KM12 cells after 48 hrs by sulforhodamine B assay; assay type: functional; settings: KM12, 48 h; method in brief: as §1
[14] = test system: MT4; experiment: Antiproliferative activity against human MT4 cells assessed as reduction of growth by MTT assay; assay type: functional, cell-based
Method in brief: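 MT-4 lymphoblastoid T cells (ATCC) in RPMI 1640 with 10% FCS, penicillin/streptomycin, checked for mycoplasma. 1 × 10⁴ mock-infected cells per well with serial dilutions from a 100 mM DMSO stock. Incubated 4 days at 37 °C, viable cells counted by MTT. IC50 versus untreated controls by linear regression. Mean of three separate experiments.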

[15] = test system: HOP-62; experiment: Growth inhibition of human HOP62 cells after 48 hrs by sulforhodamine B assay; assay type: functional; settings: HOP-62, 48 h; method in brief: as §1
[16] = test system: SN12C; experiment: Growth inhibition of human SN12C cells after 48 hrs by sulforhodamine B assay; assay type: functional; method in brief: as §2
[17] = test system: K562; experiment: Growth inhibition of human K562 cells after 48 hrs by sulforhodamine B assay; assay type: functional; settings: K562, 48 h; method in brief: as §1
[18] = test system: T47D; experiment: Growth inhibition of human T47D cells after 48 hrs by sulforhodamine B assay; assay type: functional; method in brief: as §2
[19] = test system: U-251; experiment: Growth inhibition of human U251 cells after 48 hrs by sulforhodamine B assay; assay type: functional; settings: U-251, 48 h; method in brief: as §2
[20] = test system: M14; experiment: Growth inhibition of human M14 cells after 48 hrs by sulforhodamine B assay; assay type: functional; settings: M14, 48 h; method in brief: as §1
[21] = test system: SNB-75; experiment: Growth inhibition of human SNB75 cells after 48 hrs by sulforhodamine B assay; assay type: functional; settings: SNB-75, 48 h; method in brief: as §2
[22] = test system: Malme-3M; experiment: Growth inhibition of human MALME-3M cells after 48 hrs by sulforhodamine B assay; assay type: functional; method in brief: as §1
[23] = test system: TK-10; experiment: Growth inhibition of human TK10 cells after 48 hrs by sulforhodamine B assay; assay type: functional; settings: TK-10, 48 h; method in brief: as §2
[24] = test system: OVCAR-8; experiment: Growth inhibition of human OVCAR8 cells after 48 hrs by sulforhodamine B assay; assay type: functional; settings: OVCAR-8, 48 h; method in brief: as §1
[25] = test system: PC-3; experiment: Growth inhibition of human PC3 cells after 48 hrs by sulforhodamine B assay; assay type: functional; settings: PC-3, 48 h; method in brief: as §1
[26] = test system: RXF 393; experiment: Growth inhibition of human RXF393 cells after 48 hrs by sulforhodamine B assay; assay type: functional; settings: RXF 393, 48 h; method in brief: as §1
[27] = test system: HOP-92; experiment: Growth inhibition of human HOP92 cells after 48 hrs by sulforhodamine B assay; assay type: functional; settings: HOP-92, 48 h; method in brief: as §1
[28] = test system: NCI-H23; experiment: Growth inhibition of human NCI-H23 cells after 48 hrs by sulforhodamine B assay; assay type: functional; settings: NCI-H23, 48 h; method in brief: as §1
[29] = test system: HCT-15; experiment: Growth inhibition of human HCT15 cells after 48 hrs by sulforhodamine B assay; assay type: functional; settings: HCT-15, 48 h; method in brief: as §1
[30] = test system: SK-OV-3; experiment: Growth inhibition of human SKOV3 cells after 48 hrs by sulforhodamine B assay; assay type: functional; settings: SK-OV-3, 48 h; method in brief: as §1
[31] = test system: UO-31; experiment: Growth inhibition of human UO31 cells after 48 hrs by sulforhodamine B assay; assay type: functional; settings: UO-31, 48 h; method in brief: as §2
[32] = test system: OVCAR-4; experiment: Growth inhibition of human OVCAR4 cells after 48 hrs by sulforhodamine B assay; assay type: functional; settings: OVCAR-4, 48 h; method in brief: as §1
[33] = test system: SK-MEL-28; experiment: Growth inhibition of human SK-MEL-28 cells after 48 hrs by sulforhodamine B assay; assay type: functional; settings: SK-MEL-28, 48 h; method in brief: as §1
[34] = test system: ACHN; experiment: Growth inhibition of human ACHN cells after 48 hrs by sulforhodamine B assay; assay type: functional; method in brief: as §1
[35] = test system: SK-MEL-2; experiment: Growth inhibition of human SK-MEL-2 cells after 48 hrs by sulforhodamine B assay; assay type: functional; settings: SK-MEL-2, 48 h; method in brief: as §1
[36] = test system: MDA-MB-435; experiment: Growth inhibition of human MDA-MB-435 cells after 48 hrs by sulforhodamine B assay; assay type: functional; settings: MDA-MB-435, 48 h; method in brief: as §1
[37] = test system: MDA-MB-231; experiment: Growth inhibition of human MDA-MB-231 cells after 48 hrs by sulforhodamine B assay; assay type: functional; settings: MDA-MB-231, 48 h; method in brief: as §1
[38] = test system: SK-MEL-5; experiment: Growth inhibition of human SK-MEL-5 cells after 48 hrs by sulforhodamine B assay; assay type: functional; settings: SK-MEL-5, 48 h; method in brief: as §1
[39] = test system: 786-0; experiment: Growth inhibition of human 786-0 cells after 48 hrs by sulforhodamine B assay; assay type: functional; settings: 786-0, 48 h; method in brief: as §1
[40] = test system: COLO 205; experiment: Growth inhibition of human COLO205 cells after 48 hrs by sulforhodamine B assay; assay type: functional; settings: COLO 205, 48 h; method in brief: as §1
[41] = test system: OVCAR-3; experiment: Growth inhibition of human OVCAR-3 cells after 48 hrs by sulforhodamine B assay; assay type: functional; settings: OVCAR-3, 48 h; method in brief: as §1
[42] = test system: SR; experiment: Growth inhibition of human SR cells after 48 hrs by sulforhodamine B assay; assay type: functional; method in brief: as §2
[43] = test system: DU-145; experiment: Growth inhibition of human DU145 cells after 48 hrs by sulforhodamine B assay; assay type: functional; settings: DU-145, 48 h; method in brief: as §1
[44] = test system: HCT-116; experiment: Growth inhibition of human HCT116 cells after 48 hrs by sulforhodamine B assay; assay type: functional; settings: HCT-116, 48 h; method in brief: as §1
[45] = test system: EKVX; experiment: Growth inhibition of human EKVX cells after 48 hrs by sulforhodamine B assay; assay type: functional; method in brief: as §1
[46] = test system: UACC-62; experiment: Growth inhibition of human UACC62 cells after 48 hrs by sulforhodamine B assay; assay type: functional; settings: UACC-62, 48 h; method in brief: as §2
[47] = test system: SW-620; experiment: Growth inhibition of human SW620 cells after 48 hrs by sulforhodamine B assay; assay type: functional; settings: SW-620, 48 h; method in brief: as §2
[48] = test system: A549; experiment: Growth inhibition of human A549 cells after 48 hrs by sulforhodamine B assay; assay type: functional; settings: A549, 48 h; method in brief: as §1
[49] = test system: HL-60(TB); experiment: Growth inhibition of human HL-60(TB) cells after 48 hrs by sulforhodamine B assay; assay type: functional; settings: HL-60, 48 h
Method in brief: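 NCI 60-cell-line screen protocol: cells exposed to compound at five 10-fold dilutions from 10^-4 to 10^-8 M for the last 48 h of a 72 h incubation. Sulforhodamine B protein assay estimated viability/growth. GI50 (50% growth inhibition) derived; where not reached or exceeded, reported as greater or less than the highest or lowest concentration tested.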

[50] = test system: UACC-257; experiment: Growth inhibition of human UACC257 cells after 48 hrs by sulforhodamine B assay; assay type: functional; settings: UACC-257, 48 h; method in brief: as §2
[51] = test system: NCI/ADR-RES; experiment: Growth inhibition of human NCI/ADR-RES cells after 48 hrs by sulforhodamine B assay; assay type: functional; method in brief: as §1

COC(=O)/C(C#N)=C/N1CCN(C(=O)c2ccco2)C1=S
GI50 [1]: 2.5 µM
GI50 [2]: 2.4 µM
GI50 [3]: 14 µM
GI50 [4]: 3.4 µM
GI50 [5]: 4.2 µM
GI50 [6]: 12.2 µM
GI50 [7]: 7.4 µM
GI50 [8]: 3.3 µM
GI50 [9]: 6.2 µM
GI50 [10]: 54.9 µM
GI50 [11]: 26 µM
GI50 [12]: 4.8 µM
GI50 [13]: 3.3 µM
pIC50 [14]: 5.30
GI50 [15]: 22.3 µM
GI50 [16]: 3.7 µM
GI50 [17]: 3.7 µM
GI50 [18]: 4.6 µM
GI50 [19]: 6.8 µM
GI50 [20]: 6.4 µM
GI50 [21]: 15.5 µM
GI50 [22]: 32.7 µM
GI50 [23]: 3.6 µM
GI50 [24]: 15.5 µM
GI50 [25]: 6.8 µM
GI50 [26]: 3.1 µM
GI50 [27]: 14 µM
GI50 [28]: 13.2 µM
GI50 [29]: 3 µM
GI50 [30]: 28.2 µM
GI50 [31]: 5.2 µM
GI50 [32]: 23.3 µM
GI50 [33]: 13 µM
GI50 [34]: 4.8 µM
GI50 [35]: 2.9 µM
GI50 [36]: 6.8 µM
GI50 [37]: 4.2 µM
GI50 [38]: 14.8 µM
GI50 [39]: 6.3 µM
GI50 [40]: 31.7 µM
GI50 [41]: 4.9 µM
GI50 [42]: 2.1 µM
GI50 [43]: 3.5 µM
GI50 [44]: 4 µM
GI50 [45]: 10.2 µM
GI50 [46]: 10.8 µM
GI50 [47]: 5.2 µM
GI50 [48]: 14.6 µM
GI50 [49]: 6.9 µM
GI50 [50]: 5.9 µM
GI50 [51]: 24 µM
